{"source": "ChEMBL document CHEMBL1127688", "about": "“Guaiacoxypropanolamine derivatives of capsaicin: a new family of beta-adrenoceptor blockers with intrinsic cardiotonic properties” (J Med Chem, 1994)", "key": {"Rattus norvegicus [1]": {"system": "Rattus norvegicus", "assay": "Minimum dose of iv injection that shows vagus reflex and a heart rate decrease of 50 beats/min in non-vagotomized rats", "type": "functional", "in_short": "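Non-vagotomized rats given increasing iv doses. The value is the lowest dose (mg/kg) that elicits a vagus reflex with a heart-rate fall of 50 beats/min. Compounds were scored ineffective if no such response occurred below 3 mg/kg. n = 8.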"}, "Rattus norvegicus [2]": {"system": "Rattus norvegicus", "assay": "Change in blood pressure was tested by inducing ia injection at a dose 0.1 mg/kg in rat", "type": "functional", "conditions": "route intra-arterial"}, "Rattus norvegicus [3]": {"system": "Rattus norvegicus", "assay": "Heart rate of the urethane-anesthetized normotensive Wistar rat was tested 60 min after inducing the compound on dose of 1.0 mg/kg", "type": "functional", "in_short": "(§1)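 Urethane-anesthetized normotensive Wistar rats given a single iv injection at 1.0 mg/kg. Blood pressure (mmHg) and heart rate (beats/min) recorded, and the change reported at 5, 10, 15, 30 and 60 min after dosing. Saline-injected controls. Mean ± SE, n = 8. Significance versus saline by analysis of variance.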"}, "Cavia porcellus [4]": {"species_on_record": "Cavia porcellus", "assay": "Positive inotropic effect was evaluated on atrial muscles of the guinea pig", "type": "functional, Muscle tissue", "conditions": "Cavia porcellus, Muscle tissue; read-out: pA2 (converted)"}, "Rattus norvegicus [5]": {"system": "Rattus norvegicus", "assay": "Heart rate of the urethane-anesthetized normotensive Wistar rat was tested 10 min after inducing the compound on dose of 1.0 mg/kg", "type": "functional", "in_short": "as §1"}, "Rattus norvegicus [6]": {"system": "Rattus norvegicus", "assay": "Heart rate of the urethane-anesthetized normotensive Wistar rat was tested 5 min after inducing the compound on dose of 1.0 mg/kg", "type": "functional", "in_short": "as §1"}, "Rattus norvegicus [7]": {"system": "Rattus norvegicus", "assay": "Heart rate of the urethane-anesthetized normotensive Wistar rat was tested 15 min after inducing the compound on dose of 1.0 mg/kg", "type": "functional", "in_short": "as §1"}, "Rattus norvegicus [8]": {"system": "Rattus norvegicus", "assay": "Blood pressure of the urethane-anesthetized normotensive Wistar rat was tested 10 min after inducing the compound on dose of 1.0 mg/kg", "type": "functional", "in_short": "as §1"}, "Rattus norvegicus [9]": {"system": "Rattus norvegicus", "assay": "Blood pressure of the urethane-anesthetized normotensive Wistar rat was tested 60 min after inducing the compound on dose of 1.0 mg/kg", "type": "functional", "in_short": "as §1"}, "Cavia porcellus [10]": {"species_on_record": "Cavia porcellus", "assay": "Positive chronotropic effect was evaluated on atrial muscles of the guinea pig", "type": "functional, Muscle tissue", "conditions": "Cavia porcellus, Muscle tissue; read-out: pA2 (converted)"}, "Rattus norvegicus [11]": {"system": "Rattus norvegicus", "assay": "Blood pressure of the urethane-anesthetized normotensive Wistar rat was tested 15 min after inducing the compound on dose of 1.0 mg/kg", "type": "functional", "in_short": "as §1"}, "Rattus norvegicus [12]": {"system": "Rattus norvegicus", "assay": "Blood pressure of the urethane-anesthetized normotensive Wistar rat was tested 30 min after inducing the compound on dose of 1.0 mg/kg", "type": "functional", "in_short": "as §1"}, "Rattus norvegicus [13]": {"system": "Rattus norvegicus", "assay": "Heart rate of the urethane-anesthetized normotensive Wistar rat was tested 30 min after inducing the compound on dose of 1.0 mg/kg", "type": "functional", "in_short": "as §1"}, "Rattus norvegicus [14]": {"system": "Rattus norvegicus", "assay": "Blood pressure of the urethane-anesthetized normotensive Wistar rat was tested 5 min after inducing the compound on dose of 1.0 mg/kg", "type": "functional", "in_short": "as §1"}}}
{"smiles": "CCCCCCCCC(=O)NCc1ccc(OCCO)c(OC)c1", "values": [{"measurement": "Dose", "setting": "Rattus norvegicus [1]", "value": 0.3, "unit": "mg/kg"}, {"measurement": "BP", "setting": "Rattus norvegicus [2]", "value": -44.2, "unit": "mmHg"}]}
{"smiles": "CCCCCCCCC(=O)NCc1ccc(OCC(O)CNCCCCC)c(OC)c1", "note": "(stereo not drawn)", "values": [{"measurement": "HR", "setting": "Rattus norvegicus [3]", "value": -6.56, "unit": "beats min-1"}, {"measurement": "Kb", "setting": "Cavia porcellus [4]", "value": 0.0282, "unit": "µM"}, {"measurement": "HR", "setting": "Rattus norvegicus [5]", "value": -23.33, "unit": "beats min-1"}, {"measurement": "HR", "setting": "Rattus norvegicus [6]", "value": -25.11, "unit": "beats min-1"}, {"measurement": "HR", "setting": "Rattus norvegicus [7]", "value": -10.22, "unit": "beats min-1"}, {"measurement": "BP", "setting": "Rattus norvegicus [8]", "value": -1.67, "unit": "mmHg"}, {"measurement": "BP", "setting": "Rattus norvegicus [9]", "value": 2.44, "unit": "mmHg"}, {"measurement": "Kb", "setting": "Cavia porcellus [10]", "value": 0.0646, "unit": "µM"}, {"measurement": "BP", "setting": "Rattus norvegicus [11]", "value": -0.88, "unit": "mmHg"}, {"measurement": "BP", "setting": "Rattus norvegicus [12]", "value": 3.67, "unit": "mmHg"}, {"measurement": "HR", "setting": "Rattus norvegicus [13]", "value": -5.78, "unit": "beats min-1"}, {"measurement": "BP", "setting": "Rattus norvegicus [14]", "value": -4.67, "unit": "mmHg"}]}
{"smiles": "CCCCCCCCC(=O)NCc1ccc(OCC(O)CNC(C)CC)c(OC)c1", "note": "(stereo not drawn)", "values": [{"measurement": "HR", "setting": "Rattus norvegicus [3]", "value": -9.56, "unit": "beats min-1"}, {"measurement": "Kb", "setting": "Cavia porcellus [4]", "value": 0.0224, "unit": "µM"}, {"measurement": "HR", "setting": "Rattus norvegicus [5]", "value": -35.44, "unit": "beats min-1"}, {"measurement": "HR", "setting": "Rattus norvegicus [6]", "value": -38.56, "unit": "beats min-1"}, {"measurement": "HR", "setting": "Rattus norvegicus [7]", "value": -32.33, "unit": "beats min-1"}, {"measurement": "BP", "setting": "Rattus norvegicus [8]", "value": 4.89, "unit": "mmHg"}, {"measurement": "BP", "setting": "Rattus norvegicus [9]", "value": 1.22, "unit": "mmHg"}, {"measurement": "Kb", "setting": "Cavia porcellus [10]", "value": 0.12, "unit": "µM"}, {"measurement": "BP", "setting": "Rattus norvegicus [11]", "value": 3.33, "unit": "mmHg"}, {"measurement": "BP", "setting": "Rattus norvegicus [12]", "value": -0.88, "unit": "mmHg"}, {"measurement": "HR", "setting": "Rattus norvegicus [13]", "value": -25.11, "unit": "beats min-1"}, {"measurement": "BP", "setting": "Rattus norvegicus [14]", "value": 4.11, "unit": "mmHg"}]}
{"smiles": "CCCCCCCCC(=O)NCc1ccc(OCC(O)CNCCCCCC)c(OC)c1", "note": "(stereo not drawn)", "values": [{"measurement": "HR", "setting": "Rattus norvegicus [3]", "value": -8, "unit": "beats min-1"}, {"measurement": "Kb", "setting": "Cavia porcellus [4]", "value": 0.0661, "unit": "µM"}, {"measurement": "HR", "setting": "Rattus norvegicus [5]", "value": -24.11, "unit": "beats min-1"}, {"measurement": "HR", "setting": "Rattus norvegicus [6]", "value": -35.56, "unit": "beats min-1"}, {"measurement": "HR", "setting": "Rattus norvegicus [7]", "value": -14.89, "unit": "beats min-1"}, {"measurement": "BP", "setting": "Rattus norvegicus [8]", "value": -2.89, "unit": "mmHg"}, {"measurement": "BP", "setting": "Rattus norvegicus [9]", "value": 1.89, "unit": "mmHg"}, {"measurement": "Kb", "setting": "Cavia porcellus [10]", "value": 0.933, "unit": "µM"}, {"measurement": "BP", "setting": "Rattus norvegicus [11]", "value": -4.44, "unit": "mmHg"}, {"measurement": "BP", "setting": "Rattus norvegicus [12]", "value": -2.11, "unit": "mmHg"}, {"measurement": "HR", "setting": "Rattus norvegicus [13]", "value": -12.67, "unit": "beats min-1"}, {"measurement": "BP", "setting": "Rattus norvegicus [14]", "value": -2.22, "unit": "mmHg"}]}
{"smiles": "CCCCCCCCC(=O)NCc1ccc(OCCN(CC)CC)c(OC)c1", "values": [{"measurement": "Dose", "setting": "Rattus norvegicus [1]", "value": 0.5, "unit": "mg/kg"}, {"measurement": "BP", "setting": "Rattus norvegicus [2]", "value": -15, "unit": "mmHg"}]}
{"smiles": "CCCCCCCCC(=O)NCc1ccc(OCC(O)CNC)c(OC)c1", "note": "(stereo not drawn)", "values": [{"measurement": "HR", "setting": "Rattus norvegicus [3]", "value": 4.78, "unit": "beats min-1"}, {"measurement": "Kb", "setting": "Cavia porcellus [4]", "value": 0.0741, "unit": "µM"}, {"measurement": "HR", "setting": "Rattus norvegicus [5]", "value": -17.33, "unit": "beats min-1"}, {"measurement": "HR", "setting": "Rattus norvegicus [6]", "value": -34.56, "unit": "beats min-1"}, {"measurement": "HR", "setting": "Rattus norvegicus [7]", "value": -12.22, "unit": "beats min-1"}, {"measurement": "BP", "setting": "Rattus norvegicus [8]", "value": -0.22, "unit": "mmHg"}, {"measurement": "BP", "setting": "Rattus norvegicus [9]", "value": 0.78, "unit": "mmHg"}, {"measurement": "Kb", "setting": "Cavia porcellus [10]", "value": 0.295, "unit": "µM"}, {"measurement": "BP", "setting": "Rattus norvegicus [11]", "value": -0.56, "unit": "mmHg"}, {"measurement": "BP", "setting": "Rattus norvegicus [12]", "value": 1.89, "unit": "mmHg"}, {"measurement": "HR", "setting": "Rattus norvegicus [13]", "value": 14.56, "unit": "beats min-1"}, {"measurement": "BP", "setting": "Rattus norvegicus [14]", "value": -1.11, "unit": "mmHg"}]}
{"smiles": "CCCCCCCCC(=O)NCc1ccc(OCC(O)CNCCCC)c(OC)c1", "note": "(stereo not drawn)", "values": [{"measurement": "HR", "setting": "Rattus norvegicus [3]", "value": -3.67, "unit": "beats min-1"}, {"measurement": "Kb", "setting": "Cavia porcellus [4]", "value": 0.0537, "unit": "µM"}, {"measurement": "HR", "setting": "Rattus norvegicus [5]", "value": -33.78, "unit": "beats min-1"}, {"measurement": "HR", "setting": "Rattus norvegicus [6]", "value": -40, "unit": "beats min-1"}, {"measurement": "HR", "setting": "Rattus norvegicus [7]", "value": -26.22, "unit": "beats min-1"}, {"measurement": "BP", "setting": "Rattus norvegicus [8]", "value": -1.22, "unit": "mmHg"}, {"measurement": "BP", "setting": "Rattus norvegicus [9]", "value": 3.33, "unit": "mmHg"}, {"measurement": "Kb", "setting": "Cavia porcellus [10]", "value": 0.0589, "unit": "µM"}, {"measurement": "BP", "setting": "Rattus norvegicus [11]", "value": -1.22, "unit": "mmHg"}, {"measurement": "BP", "setting": "Rattus norvegicus [12]", "value": 0.11, "unit": "mmHg"}, {"measurement": "HR", "setting": "Rattus norvegicus [13]", "value": -15.33, "unit": "beats min-1"}, {"measurement": "BP", "setting": "Rattus norvegicus [14]", "value": -0.22, "unit": "mmHg"}]}
{"smiles": "CCCCCCCCC(=O)NCc1ccc(OCC(O)CNC(C)C)c(OC)c1", "note": "(stereo not drawn)", "values": [{"measurement": "HR", "setting": "Rattus norvegicus [3]", "value": -20, "unit": "beats min-1"}, {"measurement": "Kb", "setting": "Cavia porcellus [4]", "value": 0.00851, "unit": "µM"}, {"measurement": "HR", "setting": "Rattus norvegicus [5]", "value": -40.78, "unit": "beats min-1"}, {"measurement": "HR", "setting": "Rattus norvegicus [6]", "value": -50.22, "unit": "beats min-1"}, {"measurement": "HR", "setting": "Rattus norvegicus [7]", "value": -35.44, "unit": "beats min-1"}, {"measurement": "BP", "setting": "Rattus norvegicus [8]", "value": -1.22, "unit": "mmHg"}, {"measurement": "BP", "setting": "Rattus norvegicus [9]", "value": -1.33, "unit": "mmHg"}, {"measurement": "Kb", "setting": "Cavia porcellus [10]", "value": 0.017, "unit": "µM"}, {"measurement": "BP", "setting": "Rattus norvegicus [11]", "value": -2.89, "unit": "mmHg"}, {"measurement": "BP", "setting": "Rattus norvegicus [12]", "value": -6.67, "unit": "mmHg"}, {"measurement": "HR", "setting": "Rattus norvegicus [13]", "value": -32.67, "unit": "beats min-1"}, {"measurement": "BP", "setting": "Rattus norvegicus [14]", "value": -0.44, "unit": "mmHg"}]}
{"smiles": "CCCCCCCCC(=O)NCc1ccc(OCCN(C)C)c(OC)c1", "values": [{"measurement": "Dose", "setting": "Rattus norvegicus [1]", "value": 0.5, "unit": "mg/kg"}, {"measurement": "BP", "setting": "Rattus norvegicus [2]", "value": -21.6, "unit": "mmHg"}]}
